Data published in ChEMBL document CHEMBL1156223, “Hydroxy cycloalkyl fused pyridone carboxylic acid M(1) positive allosteric modulators” (Bioorg Med Chem Lett, 2010).
Calls of active or inactive are those of the source. The calls are words filed in the database; no cut-off is given here.

Columns and labels:
[1] = biological target: T1, Muscarinic acetylcholine receptor M1 (Homo sapiens) (UniProt P11229); experiment: Agonist activity at human muscarinic M1 receptor expressed in CHO cells assessed as inflection point for increase of EC20 of acetylcholine-induced calcium mobilization by FLIPR assay; format: functional, cell-based
T1 sequence (whole entry): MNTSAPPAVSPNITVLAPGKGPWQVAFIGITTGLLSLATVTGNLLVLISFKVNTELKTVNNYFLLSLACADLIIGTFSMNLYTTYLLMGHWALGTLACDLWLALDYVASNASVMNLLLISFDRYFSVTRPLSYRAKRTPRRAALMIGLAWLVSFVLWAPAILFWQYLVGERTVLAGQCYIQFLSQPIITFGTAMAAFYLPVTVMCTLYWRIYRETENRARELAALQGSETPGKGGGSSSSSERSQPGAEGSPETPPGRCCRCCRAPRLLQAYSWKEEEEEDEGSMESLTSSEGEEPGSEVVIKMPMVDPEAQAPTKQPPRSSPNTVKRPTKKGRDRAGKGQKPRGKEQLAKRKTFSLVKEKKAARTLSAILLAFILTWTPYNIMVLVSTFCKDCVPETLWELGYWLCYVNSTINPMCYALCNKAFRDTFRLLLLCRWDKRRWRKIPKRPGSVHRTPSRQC
How it was run: (§1)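 Potency given as inflection point (IP); percent max is the response to compound plus EC20 acetylcholine relative to the maximal acetylcholine effect. Values averaged from at least two experiments; interassay variability ±30% for IP.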

[2] = biological target: T1, Muscarinic acetylcholine receptor M1 (Homo sapiens); experiment: Agonist activity at human muscarinic M1 receptor expressed in CHO cells assessed as increase in EC20 of concentration acetylcholine-induced calcium mobilization by FLIPR assay relative to acetylcholine; format: functional, cell-based; how it was run: as §1
[3] = Apparent permeability of the compound; settings: not told
Plasma = experiment: Drug levell in Sprague-Dawley rat plasma at 10 mg/kg, po; settings: read-out: Cp, in vivo
Brain = experiment: Drug level in Sprague-Dawley rat brain at 10 mg/kg, po; settings: read-out: Drug uptake, in vivo
Cerebrospinal fluid = experiment: Drug level in Sprague-Dawley rat CSF at 10 mg/kg, po; settings: read-out: Drug uptake, in vivo
[4] = Ratio of drug levell in brain to plasma in Sprague-Dawley rat at 10 mg/kg, po
Mus musculus = experiment: Inhibition of scopolamine-induced memory impairment in ip dosed mouse relative to control; format: functional, organism-based
How it was run: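 Mouse contextual fear conditioning (episodic memory model): scopolamine given before exposure to a novel environment to block the new association. Test compound dosed ip at three doses; reversal judged against scopolamine-alone mice. Plasma levels sampled at the 3 mpk dose.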

Activity [1]	Activity [2]	SMILES	further results
750 nM		O=C(O)c1cn(Cc2ccc(-c3ccoc3)cc2)c2c(c1=O)C(O)CCC2 (stereo not drawn)	
1100 nM		CN(C)c1ccc(-c2ccc(Cn3cc(C(=O)O)c(=O)c4c3CCCC4O)cc2)cn1 (stereo not drawn)	
4890 nM	70%	O=C(O)c1cn(Cc2ccc(-c3ccccc3)cc2)c2c(c1=O)CCCC2=O	
8190 nM	59%	O=C(O)c1cn(Cc2ccc(-c3ccccc3)cc2)c2c(c1=O)CCCC2O (stereo not drawn)	
2500 nM		O=C(O)c1cn(Cc2ccc(-n3ccnc3)cc2)c2c(c1=O)C(O)CCC2 (stereo not drawn)	
1370 nM		O=C(O)c1cn(Cc2ccc(-n3cccn3)cc2)c2c(c1=O)C(O)CCC2 (stereo not drawn)	
1400 nM		O=C(O)c1cn(Cc2ccc(-c3ccccc3Cl)cc2)c2c(c1=O)C(O)CCC2 (stereo not drawn)	
751 nM	91%	O=C(O)c1cn(Cc2ccc(-c3ccccc3)cc2)c2c(c1=O)CCCC2	
14800 nM		O=C(O)c1cn(Cc2ccc(-c3ccc(F)nc3)cc2)c2c(c1=O)C(O)CCC2 (stereo not drawn)	
810 nM	99%	O=C(O)c1cn(Cc2ccc(-c3ccccc3)cc2)c2c(c1=O)CCC2	
1390 nM		COc1ccc(-c2ccc(Cn3cc(C(=O)O)c(=O)c4c3CCCC4O)cc2)cc1 (stereo not drawn)	
2420 nM		Nc1ccc(-c2ccc(Cn3cc(C(=O)O)c(=O)c4c3CCCC4O)cc2)cn1 (stereo not drawn)	
800 nM	94%	O=C(O)c1cn(Cc2ccc(-c3ccccc3)cc2)c2c(c1=O)C(=O)CCC2	
3100 nM		COc1ccccc1-c1ccc(Cn2cc(C(=O)O)c(=O)c3c2CCCC3O)cc1 (stereo not drawn)	
340 nM		O=C(O)c1cn(Cc2ccc(-c3cccc(Cl)c3)cc2)c2c(c1=O)C(O)CCC2 (stereo not drawn)	
1100 nM	90%	COC1CCCc2c1c(=O)c(C(=O)O)cn2Cc1ccc(-c2ccccc2)cc1 (stereo not drawn)	
320 nM		COc1ccc(-c2ccc(Cn3cc(C(=O)O)c(=O)c4c3CCCC4O)cc2)cn1 (stereo not drawn)	
1100 nM		O=C(O)c1cn(Cc2ccc(-c3ccc(F)cc3)cn2)c2c(c1=O)C(O)CCC2 (stereo not drawn)	
2640 nM		O=C(O)c1cn(Cc2ccc(-c3ccsc3)cc2)c2c(c1=O)C(O)CCC2 (stereo not drawn)	
212 nM	92%	O=C(O)c1cn(Cc2ccc(-c3ccccc3)cc2)c2ccccc2c1=O	
420 nM		Nc1cccc(-c2ccc(Cn3cc(C(=O)O)c(=O)c4c3CCCC4O)nc2)c1 (stereo not drawn)	
410 nM		COc1cccc(-c2ccc(Cn3cc(C(=O)O)c(=O)c4c3CCCC4O)cc2)c1 (stereo not drawn)	
908 nM		Cn1cc(-c2ccc(Cn3cc(C(=O)O)c(=O)c4c3CCCC4O)cc2)cn1 (stereo not drawn)	Papp [3]: 19 ×10⁻⁶ cm/s; concentration (Plasma): 26700 nM; concentration (Brain): 368 nM; concentration (Cerebrospinal fluid): 110 nM; Kp [4]: 0.01
340 nM		O=C(O)c1cn(Cc2ccc(-c3ccc(Cl)cc3)cc2)c2c(c1=O)C(O)CCC2 (stereo not drawn)	
	99%	O=C(O)c1cn(Cc2ccc(-c3ccccc3)cc2)c2c(c1=O)C(O)CCC2 (stereo not drawn)	inhibition (Mus musculus): Active
